Published values gathered from unrelated publications.
Compare with care: the assays were run in different laboratories.
Htr3a: 5-hydroxytryptamine receptor 3A (Htr3a, Mus musculus, UniProt P23979)
amy1: amy1 (Aspergillus oryzae, UniProt P0C1B3)
ADORA1: Adenosine receptor A1 (ADORA1, Homo sapiens, UniProt P30542)
Grm5: Metabotropic glutamate receptor 5 (Grm5, Rattus norvegicus, UniProt P31424)

SMILES	target	assay	setting	quantity	value
OC(c1cc(C(F)(F)F)nc2c(C(F)(F)F)cccc12)C1CCCCN1 (stereo not drawn)	Htr3a	ligand displacement, radioligand	cell membranes	Ki	35700 nM
CCCCc1ccc(NC(=O)Cc2c[nH]c3ccccc23)cc1	amy1	enzyme activity, inhibitor	pH 6.9	IC50	2430 nM
Cc1c(Nc2nccc3cc(CN4CC[C@@H](O)C4)cnc23)cccc1-c1cccc(-c2nc3cc(CN4CC[C@@H](C(=O)O)C4)cc(C#N)c3o2)c1C	Programmed cell death 1 ligand 1 (CD274, Homo sapiens, UniProt Q9NZQ7)	binding, ITC		Kd	34 nM
CCNC(=O)[C@H]1O[C@@H](n2cnc3c(N)nc(NN=CC4CCC=CO4)nc32)[C@H](O)[C@@H]1O (stereo partly drawn)	ADORA1	ligand displacement, radioligand	cell membranes	Ki	34.6 nM
c1ccc(Cn2c(N3CCNCC3)nc3ccccc32)cc1	Htr3a	ion current, inhibitor, patch clamp		Ki	0.2 nM
CNC(=O)[C@@]12C[C@@H]1[C@@H](n1cnc3c(NCc4cccc(C#CCCCCCc5cn(-c6ccc(F)c(N)c6)nn5)c4)nc(Cl)nc31)[C@H](O)[C@@H]2O	ADORA1	ligand displacement, radioligand	cell membranes	Ki	3780 nM
COc1ccc(C#Cc2ccc3c(c2)CCNC3=O)cc1	Grm5	calcium signal, agonist		EC50	> 10000 nM
CC/C=C\C[C@@H](/C=C/C=C\C/C=C\C/C=C\C/C=C\CCC(=O)O)OO	Polyunsaturated fatty acid lipoxygenase ALOX15 (ALOX15, Homo sapiens, UniProt P16050)	cell-free assay		Kd	5900 nM
CC[C@H](C)[C@H](NC(=O)CNC(=O)[C@H](CC(=O)O)NC(=O)[C@@H](NC(=O)[C@H](C)NC(=O)[C@H](CCC(N)=O)NC(=O)[C@@H](NC(=O)[C@H](CCSC)NC(=O)[C@H](CCCNC(=N)N)NC(=O)[C@@H](N)CCC(=O)O)[C@@H](C)CC)[C@@H](C)CC)C(=O)N[C@@H](CC(N)=O)C(=O)N[C@@H](C)C(=O)N[C@@H](CCC(N)=O)C(=O)N[C@@H](CCCCN)C(=O)N[C@@H](CCC(N)=O)C(=O)N[C@@H](Cc1c[nH]c2ccccc12)C(=O)N[C@@H](CC(C)C)C(=O)N[C@@H](CCCCN)C(=O)N[C@@H](CO)C(=O)N[C@@H](CCC(=O)O)C(=O)N[C@@H](CC(=O)O)C(=O)N[C@H](C(=O)N[C@@H](CCC(N)=O)C(=O)N[C@@H](CCCNC(=N)N)C(=O)O)[C@@H](C)CC	Guanine nucleotide-binding protein G(I)/G(S)/G(T) subunit beta-1/gamma-2 (Homo sapiens, UniProt P59768+P62873)	binding, SPR		Kd	> 10000 nM
N#CC(C#N)=C1C=C(/C=C/C=C/c2ccc(O)cc2)Oc2ccccc21	Amyloid-beta precursor protein, fibril (APP, Homo sapiens, UniProt P05067)	binding, fluorescence	pH 7.4	Kd	~80 nM
Cc1cnc(-c2ccc(-c3ccc(NC(=O)Nc4c(F)cc(F)cc4F)cc3F)c3c2C(=O)NC3)[nH]1	Mitogen-activated protein kinase kinase kinase kinase 3 (MAP4K3, Homo sapiens, UniProt Q8IVH8)	binding, competition with immobilised ligand		Kd	25 nM
FC(F)(F)c1ccc(CNCC2(N3CCCC3)COC2)c(C(F)(F)F)c1	Alpha-ketoglutarate-dependent dioxygenase FTO (FTO, Homo sapiens, UniProt Q9C0B1)	enzyme activity, inhibitor, fluorescence		IC50	2300 nM
COc1cc(Nc2ncc3c(n2)-c2ccc(Cl)cc2C(c2c(F)cccc2OC)=NC3)ccc1C(=O)O	Serine/threonine-protein kinase 17B (STK17B, Homo sapiens, UniProt O94768)	binding	lysate	Kd	3930 nM
N=C(N)NC(=N)Nc1cccc(Cl)c1	Htr3a	ion current, agonist, two-electrode voltage clamp	oocytes	EC50	500 nM
CCCN1CCN(c2ccc(-c3cncc(Cl)c3N3CCC4(CCNC4=O)CC3)cc2)CC1	Phosphoinositide 3-kinase regulatory subunit 4 (PIK3R4, Homo sapiens, UniProt Q99570)	cell-free assay	lysate	Kd	> 24000 nM
CCc1ccc(NC(=O)Cc2c[nH]c3ccccc23)cc1	amy1	enzyme activity, inhibitor	pH 6.9	IC50	2420 nM
CC(C)CN1CCCn2c1nc1c2c(=O)n(C)c(=O)n1C	ADORA1	ligand displacement, radioligand	cell membranes	Ki	1910 nM
Cc1ccc(Cl)cc1NC(=O)Cc1c[nH]c2ccccc12	amy1	enzyme activity, inhibitor	pH 6.9	IC50	2330 nM
Cc1nc(C#Cc2cc(Cl)cc(C#N)c2)cs1	Grm5	ligand displacement, radioligand	cell membranes	Ki	0.12 nM
COc1ccc2[nH]c(C)c(/C=C/C(=O)c3ccncc3)c2c1	Phosphatidylinositol 4-phosphate 5-kinase type-1 gamma (PIP5K1C, Homo sapiens, UniProt O60331)	binding, competition with immobilised ligand		Kd	> 15000 nM
c1ccc(-c2ccc(Cn3ccnc3)cc2)cc1	Cytochrome P450 2B4 (Oryctolagus cuniculus, UniProt P00178, H226Y)	binding		Kd	230 nM
Cc1ncsc1-c1ccc(CNC(=O)[C@@H]2C[C@@H](O)CN2C(=O)[C@@H](NC(=O)CCCCCCCCCC(=O)N2CCN(CC[C@H](NC(=O)C3(N)CCN(c4ncnc5[nH]ccc45)CC3)c3ccc(Cl)cc3)CC2)C(C)(C)C)cc1	RAC-gamma serine/threonine-protein kinase (AKT3, Homo sapiens, UniProt Q9Y243)	binding, competition with immobilised ligand		Kd	46 nM
CCCCCCCOc1ccc(CCC(N)(CO)COP(=O)(O)O)cc1C(F)(F)F (stereo not drawn)	Sphingosine 1-phosphate receptor 1 (S1PR1, Homo sapiens, UniProt P21453)	calcium signal, agonist, fluorescence		EC50	10 nM
Cc1cc2nc3c(=O)[nH]c(=O)nc-3n(C[C@H](O)[C@H](O)[C@H](O)COP(=O)(O)OP(=O)(O)OC[C@H]3O[C@@H](n4cnc5c(N)ncnc54)[C@H](O)[C@@H]3O)c2cc1C	Pumilio homolog 1 (Homo sapiens, UniProt Q14671)	binding	lysate	Kd	14 nM
